Common to all, as to assay type: functional
For assay [1], the system named is Escherichia coli. The experiment in a line: Induction of qnrB1 gene expression in lexA- and recA- positive Escherichia coli J53 at 0.2 ug/ml after 15 mins by quantitative PCR method relative to control. A digest of the protocol: (§1)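 Plasmid-bearing strains grown in triplicate in LB broth at 37°C to exponential phase. At OD600 0.08 to 0.1, mitomycin C 0.2 μg/ml was added, with one culture left untreated as control. RNA was stabilised, extracted and DNase-treated, then reverse-transcribed with gene-specific reverse primers for real-time qPCR. Levels were calculated by 2−ΔΔCT relative to the unsupplemented control. Experiments repeated at least twice.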

For assay [2], the system named is Escherichia coli. The experiment in a line: Induction of qnrB1 gene expression in lexA- and recA- positive Escherichia coli J53 at 0.2 ug/ml after 30 mins by quantitative PCR method relative to control. A digest of the protocol:
as §1

The subject of assay [3] is Escherichia coli. Nature of the assay: Induction of qnrB4 gene expression in lexA- and recA- positive Escherichia coli J53 at 0.2 ug/ml after 15 mins by quantitative PCR method relative to control. In short, it runs like this: as §1
Assay [4] has as its system Escherichia coli. The experiment in a line: Induction of qnrB4 gene expression in lexA- and recA- positive Escherichia coli J53 at 0.2 ug/ml after 30 mins by quantitative PCR method relative to control. In short, it runs like this:
as §1

Assay [5] concerns Escherichia coli. The experiment in a line: Induction of qnrA1 gene expression in lexA- and recA- positive Escherichia coli J53 at 0.2 ug/ml after 30 mins by quantitative PCR method relative to control. In short, it runs like this:
as §1

In assay [6] the test system is Escherichia coli. The experiment in a line: Induction of qnrB4 gene expression in lexA- and recA- positive Escherichia coli AB1157 at 0.2 ug/ml after 30 mins by quantitative PCR method relative to control. A digest of the protocol:
as §1

Assay [7] deals with Escherichia coli. Nature of the assay: Induction of qnrB4 gene expression in recA-positive lexA deficient Escherichia coli AB1157 expressing deffective lexA gene at 0.2 ug/ml after 30 mins by quantitative PCR method relative to control. In short, it runs like this:
as §1

Assay [8] has as its system Escherichia coli. The experiment in a line: Induction of qnrB4 gene expression in recA-positive Escherichia coli DM49 expressing protease-resistant lexA at 0.2 ug/ml after 30 mins by quantitative PCR method relative to control. In short, it runs like this:
as §1

Take `CO[C@@]12[C@H](COC(N)=O)C3=C(C(=O)C(C)=C(N)C3=O)N1C[C@@H]1N[C@@H]12` [MITOMYCIN]: the “fold change (FC)” value in assay [1] is reported as 2.6; in assay [2] it was 2.8; in assay [3] it was 8.2; in assay [4], 7.9; in assay [5], 0.9; in assay [6], 2. Also, the “fold change (FC)” value in assay [7] and in assay [8] was 1 each time.

(Values after ChEMBL document CHEMBL1629618, “SOS regulation of qnrB expression” (2009).)
